Calls of active or inactive are those of the source. The rule behind the calls is not given here.
Columns and labels:
[1] = test system: Triticum aestivum; assay: Inhibition of hypocotyl length of Triticum aestivum cv. Cortex (wheat) at 0.1 mM or 1 mM after 5 days relative to untreated control; type: functional
Method in brief: (§1)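 Wheat: 10 seeds per dish on filter paper with 5 mL test solution, 5 days in the dark at 25 °C, 10 replicates per concentration. Stock test solutions were 10^-3 or 10^-4 M in 10 mM MES, with lower levels made by dilution, all at pH 6.0. Parallel controls were run. Output is % difference from control.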

[2] = test system: Triticum aestivum; assay: Stimulation of root length of Triticum aestivum cv. Cortex (wheat) at 0.1 mM or 1 mM after 5 days relative to untreated control; type: functional; method in brief: as §1
[3] = test system: Lactuca sativa; assay: Inhibition of germination of Lactuca sativa cv. Roman (lettuce) at 0.1 mM or 1 mM after 5 days relative to untreated control; type: functional
Method in brief: (§2)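 Lettuce and tomato seeds, 25 per dish on filter paper, received 5 mL test solution. Incubation was 5 days in the dark at 25 °C, with four replicates per concentration. Solutions were made at 10^-3 or 10^-4 M in 10 mM MES, diluted serially, and adjusted to pH 6.0. Parallel controls were run. Results are % difference from control.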

[4] = test system: Lactuca sativa; assay: Inhibition of hypocotyl length of Lactuca sativa cv. Roman (lettuce) at 0.1 mM or 1 mM after 5 days relative to untreated control; type: functional; method in brief: as §2
[5] = test system: Lactuca sativa; assay: Inhibition of root length of Lactuca sativa cv. Roman (lettuce) at 0.1 mM or 1 mM after 5 days relative to untreated control; type: functional; method in brief: as §2
[6] = test system: Triticum aestivum; assay: Stimulation of germination of Triticum aestivum cv. Cortex (wheat) at 0.1 mM or 1 mM after 5 days relative to untreated control; type: functional; method in brief: as §1
[7] = test system: Lepidium sativum; assay: Inhibition of germination of Lepidium sativum at 0.1 mM or 1 mM after 4 days relative to untreated control; design: scale not given: the % may be the effect or the level left
[8] = test system: Allium cepa; assay: Stimulation of hypocotyl length of Allium cepa cv. Valenciana (onion) at 0.1 mM or 1 mM after 7 days relative to untreated control
[9] = test system: Lepidium sativum; assay: Inhibition of hypocotyl length of Lepidium sativum at 0.1 mM or 1 mM after 4 days relative to untreated control
[10] = test system: Allium cepa; assay: Inhibition of root length of Allium cepa cv. Valenciana (onion) at 0.1 mM or 1 mM after 5 days relative to untreated control; type: functional
[11] = test system: Lepidium sativum; assay: Inhibition of root length of Lepidium sativum at 0.1 mM or 1 mM after 4 days relative to untreated control
[12] = test system: Solanum lycopersicum; assay: Stimulation of root length of Solanum lycopersicum cv. Tres Cantos (tomato) at 0.1 mM or 1 mM after 5 days relative to untreated control; type: functional; method in brief: as §2
[13] = test system: Solanum lycopersicum; assay: Inhibition of hypocotyl length of Solanum lycopersicum cv. Tres Cantos (tomato) at 0.1 mM or 1 mM after 5 days relative to untreated control; type: functional; method in brief: as §2
[14] = test system: Allium cepa; assay: Stimulation of root length of Allium cepa cv. Valenciana (onion) at 0.1 mM or 1 mM after 7 days relative to untreated control
[15] = test system: Lactuca sativa; assay: Stimulation of germination of Lactuca sativa cv. Roman (lettuce) at 0.1 mM or 1 mM after 5 days relative to untreated control; type: functional; method in brief: as §2
[16] = test system: Solanum lycopersicum; assay: Inhibition of germination of Solanum lycopersicum cv. Tres Cantos (tomato) at 0.1 mM or 1 mM after 5 days relative to untreated control; type: functional; method in brief: as §2
[17] = test system: Triticum aestivum; assay: Stimulation of hypocotyl length of Triticum aestivum cv. Cortex (wheat) at 0.1 mM or 1 mM after 5 days relative to untreated control; type: functional; method in brief: as §1
[18] = test system: Lactuca sativa; assay: Stimulation of hypocotyl length of Lactuca sativa cv. Roman (lettuce) at 0.1 mM or 1 mM after 5 days relative to untreated control; type: functional; method in brief: as §2
[19] = test system: Lepidium sativum; assay: Stimulation of hypocotyl length of Lepidium sativum at 0.1 mM or 1 mM after 5 days relative to untreated control; type: functional
[20] = test system: Lepidium sativum; assay: Inhibition of germination of Lepidium sativum at 0.1 mM or 1 mM after 5 days relative to untreated control; type: functional
[21] = test system: Solanum lycopersicum; assay: Stimulation of hypocotyl length of Solanum lycopersicum cv. Tres Cantos (tomato) at 0.1 mM or 1 mM after 5 days relative to untreated control; type: functional; method in brief: as §2
[22] = test system: Solanum lycopersicum; assay: Inhibition of root length of Solanum lycopersicum cv. Tres Cantos (tomato) at 0.1 mM or 1 mM after 5 days relative to untreated control; type: functional; method in brief: as §2
[23] = test system: Lepidium sativum; assay: Stimulation of root length of Lepidium sativum at 0.1 mM or 1 mM after 5 days relative to untreated control; type: functional
[24] = test system: Triticum aestivum; assay: Inhibition of germination of Triticum aestivum cv. Cortex (wheat) at 0.1 mM or 1 mM after 5 days relative to untreated control; type: functional; method in brief: as §1
[25] = test system: Allium cepa; assay: Stimulation of germination of Allium cepa cv. Valenciana (onion) at 0.1 mM or 1 mM after 7 days relative to untreated control
[26] = test system: Lactuca sativa; assay: Stimulation of root length of Lactuca sativa cv. Roman (lettuce) at 0.1 mM or 1 mM after 5 days relative to untreated control; type: functional; method in brief: as §2
[27] = test system: Triticum aestivum; assay: Inhibition of root length of Triticum aestivum cv. Cortex (wheat) at 0.1 mM or 1 mM after 5 days relative to untreated control; type: functional; method in brief: as §1
[28] = test system: Allium cepa; assay: Inhibition of hypocotyl length of Allium cepa cv. Valenciana (onion) at 0.1 mM or 1 mM after 7 days relative to untreated control
[29] = test system: Allium cepa; assay: Inhibition of germination of Allium cepa cv. Valenciana (onion) at 0.1 mM or 1 mM after 5 days relative to untreated control; type: functional
[30] = test system: Solanum lycopersicum; assay: Stimulation of germination of Solanum lycopersicum cv. Tres Cantos (tomato) at 0.1 mM or 1 mM after 5 days relative to untreated control; type: functional; method in brief: as §2
[31] = test system: Lepidium sativum; assay: Inhibition of germination of Lepidium sativum at 0.1 mM or 1 mM after 4 days relative to untreated control

Row | Structure (SMILES) | inhibition (INH) [1] | Activity [2] | inhibition [3] | inhibition (INH) [4] | inhibition (INH) [5] | Activity [6] | Activity [8] | inhibition [9] | inhibition [10] | Activity [12] | Activity [14] | Activity [15] | Activity [17] | Activity [18] | Activity [19] | Activity [21] | Activity [23] | Activity [25] | Activity [26] | inhibition [28] | other results
1 | C=C1[C@@H]2[C@H]3OC(=O)C(=C)[C@@H]3CCC(=C)[C@@H]2C[C@@H]1O [ZALUZANIN C] | 20% | 20% | inactive | 20% | 20% | <20% | inactive | inactive | inactive | <20% | inactive | inactive | 20% | 20% | inactive | inactive | <20% | inactive | 20% | inactive | Activity [7]: <20%; inhibition (INH) [11]: <20%; inhibition [13]: inactive; inhibition [16]: inactive; inhibition (INH) [20]: <20%; inhibition (INH) [22]: <20%; inhibition (INH) [24]: <20%; inhibition (INH) [27]: 20%; inhibition [29]: inactive; Activity [30]: inactive
2 | C=C1C(=O)O[C@H]2[C@H]1CCC(=C)[C@]1(O)C[C@@H](O)C(=C)[C@]21O | <20% | <20% | inactive | 20% | <20% | inactive | inactive | inactive | inactive | inactive | inactive | inactive | <20% | 20% | inactive | inactive | <20% | inactive | <20% | inactive | inhibition (INH) [11]: <20%; inhibition [13]: inactive; inhibition (INH) [16]: <20%; inhibition [22]: inactive; inhibition [24]: inactive; Activity [31]: inactive; inhibition [31]: inactive; inhibition (INH) [27]: <20%; inhibition [29]: inactive; Activity [30]: <20%
3 | CC(=O)O[C@H]1CC(C)=C2C(=O)C=C(C)[C@@H]2[C@H]2OC(=O)[C@H](C)[C@H]21 [8ALPHA-ACETOXYACHILLIN] | <20% | inactive | inactive | <20% | <20% | 20% | inactive | inactive | inactive | inactive | inactive | inactive | <20% | <20% | inactive | <20% | inactive | inactive | <20% | inactive | inhibition [11]: inactive; inhibition (INH) [13]: <20%; inhibition [16]: inactive; inhibition [22]: inactive; inhibition (INH) [24]: 20%; Activity [31]: inactive; inhibition [31]: inactive; inhibition [27]: inactive; inhibition [29]: inactive; Activity [30]: inactive

Source: ChEMBL document CHEMBL3045304, “Sesquiterpene lactones with potential use as natural herbicide models. 2. guaianolides” (2000)
